Compounds with a hit are over-represented: about 2.3% of the library has one in this group of screens.
V1R ag counter – activates human V1a receptor in oxytocin agonist counter-screen | activation, % at 3 µM | CHO-V1R cells, Fluo-8 calcium fluorescence, agonist mode; 0% DMSO, 100% 3 nM vasopressin | AID 2797 | 320,000 compounds, 0.25% hits | P37288;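 active = activation above the mean activation of all tested compounds plus 3 SD, per screening run, cut at about 20% in these data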;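 note: signal is peak over basal fluorescence ratio across a 100 second FLIPR read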
TAAR1 antag – human TAAR1 antagonism; Q96RJ0; CHO RD-HGA16 TAAR1, Fluo-8 calcium fluorescence, antagonist; inhibition, % at 3 µM; 360,000 compounds, 1.5% hits; AID 624466;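 active = inhibition above a per-plate cutoff, the mean inhibition of test compounds on that plate plus 3 SD, cut at about 49% in these data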;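 note: 0% = DMSO plus EC80 beta-PEA response and 100% = DMSO alone without agonist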
Target sequence (Q96RJ0 whole entry, looked up): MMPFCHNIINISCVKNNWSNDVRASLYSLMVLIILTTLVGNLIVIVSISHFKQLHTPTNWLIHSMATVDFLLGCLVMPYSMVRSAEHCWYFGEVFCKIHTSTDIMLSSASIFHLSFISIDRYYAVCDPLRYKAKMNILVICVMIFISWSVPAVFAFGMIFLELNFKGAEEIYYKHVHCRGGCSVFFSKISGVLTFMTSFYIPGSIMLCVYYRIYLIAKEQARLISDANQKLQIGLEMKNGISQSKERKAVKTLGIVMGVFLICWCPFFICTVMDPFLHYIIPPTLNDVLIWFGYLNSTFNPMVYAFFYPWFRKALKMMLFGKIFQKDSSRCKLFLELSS
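Assay system: CHO-derived RD-HGA16 cells stably expressing human TAAR1 plus Gα16. Timing: 140 s kinetic read after compound, 140 s after agonist. Technique: kinetic Fluo-8 calcium fluorescence measurement. Measure: % inhibition of agonist calcium response.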
TAAR1 agonist – agonists of human TAAR1; Q96RJ0; CHO RD-HGA16 TAAR1, Fluo-8 calcium fluorescence; vehicle wells 0%, saturating PEA agonist 100%; activation, % at 3 µM; 360,000 compounds, 0.99% hits; AID 624467;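 active = activation above the mean activation of all test compounds in the run plus 3 SD, cut at about 38% in these data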
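Test system: RD-HGA16 (CHO) cells co-expressing Gα16 and hTAAR1 / Benchmarks: DMSO vehicle as 0%, PEA at EC100 as 100% / Repeats: no replicates (n 1) / Measure: % activation from peak over basal fluorescence ratio, DMSO-to-PEA scaled / Timing: 17-24 h plating, Fluo-8 75 min 37 °C, 30 min RT / Technique: kinetic Fluo-8 calcium fluorescence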
OXTR potentiate – potentiates the human oxytocin receptor response; CHO-OTR cells, Fluo-8 calcium fluorescence, potentiator mode; 0% = oxytocin EC15, 100% = EC100; activation, % at 3 µM; 320,000 compounds, 0.061% hits;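 active = activation above that plate's cutoff, the mean activation of tested compounds plus 3 SD, cut at about 6.6% in these data, passing the limit was not always enough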;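 note: 100% uses oxytocin at 75 nM as the full agonist control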
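Material: CHO-OTR cells, human receptor; compound dosing: single dose, 3.0 µM nominal final compound concentration; schedule: 6 min compound pre-incubation at room temperature, 100 s kinetic read; measured by: kinetic Fluo-8 calcium fluorescence; read-out basis: % activation vs EC15 and EC100 oxytocin; controls: EC15 oxytocin alone as 0%, 75 nM oxytocin as 100%; replicates: singlicate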
OXTR ag – activates the human oxytocin receptor | CHO-OTR cells, Fluo-8 calcium fluorescence; normalized: DMSO 0%, oxytocin 100% | P30559 | 320,000 compounds, 0.32% hits | activation, % at 3 µM;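 active = activation above the mean of all tested compounds plus 3 SD, cutoff set per screening run, cut at about 20% in these data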;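 note: peak over basal fluorescence ratio from a 100 s FLIPR kinetic read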
* hit, by the source's call.

For O=C(COC(=O)c1ccc2c(c1)OCCO2)NCCc1ccc(F)cc1 the results were V1R ag counter 0, TAAR1 antag -5, TAAR1 agonist 2, OXTR potentiate 6 and OXTR ag -2.
For O=C1c2ccccc2C(=O)N1CC(O)CNc1ccc(Br)cc1 (stereo not drawn) the results were V1R ag counter 5, TAAR1 antag -7, TAAR1 agonist 0, OXTR potentiate -4 and OXTR ag 4.
`O=C(NCCCn1ccnc1)c1ccc(N2CCCCCC2)c([N+](=O)[O-])c1` gave V1R ag counter -1, TAAR1 antag -12, TAAR1 agonist 7, OXTR potentiate -11 and OXTR ag -1.
For O=C(COC(=O)c1ccccc1-c1ccccc1[N+](=O)[O-])c1ccccc1 the results were V1R ag counter 1, TAAR1 antag 56*, TAAR1 agonist 10, OXTR potentiate -6 and OXTR ag 0.
Screening COc1cccc(Cn2cccc(NC(=O)Nc3ccc(C#N)cc3)c2=O)c1 returned V1R ag counter 8, TAAR1 antag 53*, TAAR1 agonist 8, OXTR potentiate -28 and OXTR ag 9.
Cc1cc(C)nc(SSc2nc(C)cc(C)n2)n1 was read as V1R ag counter 5, TAAR1 antag 26, TAAR1 agonist 46*, OXTR potentiate -9 and OXTR ag 3.
For COC(=O)C1=C(C)N(Cc2cccc(C(F)(F)F)c2)C(=NCc2ccc(C(F)(F)F)cc2)NC1c1cccc(F)c1 (stereo not drawn) the results were TAAR1 antag 14 and TAAR1 agonist 14.
Screening COc1cc(OC)c(N(C)S(=O)(=O)c2cccc(C(=O)OCC(=O)NCc3ccco3)c2)cc1Cl returned V1R ag counter 1, TAAR1 antag 51*, TAAR1 agonist 20, OXTR potentiate -9 and OXTR ag 1.
For Cc1ccc(-c2nc(-c3ccncc3)no2)cc1 the results were TAAR1 antag -28 and TAAR1 agonist 5.
Screening COc1ccc(NC(=O)[C@H](C)NC(=O)C2CCN(S(=O)(=O)c3ccc(C)cc3)CC2)cc1 returned V1R ag counter -1, TAAR1 antag -37, TAAR1 agonist 0, OXTR potentiate -8 and OXTR ag -2.
Screening Cc1ccc(-c2nnc(Nc3ccccc3)c3ccccc23)cc1S(=O)(=O)NCC1CCCO1 (stereo not drawn) returned V1R ag counter 0, TAAR1 antag 58*, TAAR1 agonist 17, OXTR potentiate -5 and OXTR ag -1.
COc1cc(-c2cc(NC(C)=O)c3ncc(-c4ccccc4)n3c2)cc(OC)c1OC was read as TAAR1 antag 49* and TAAR1 agonist 3.
Screening COc1cc(C#Cc2c(-c3cncn3C)n(C)c3ccc(-c4ccc(CN5CCOCC5)cc4)cc23)cc(OC)c1 returned V1R ag counter 0, TAAR1 antag 56*, TAAR1 agonist 3, OXTR potentiate -2 and OXTR ag 0.
C=CC[C@@H](CC(=O)N(CCO)Cc1ccccc1)C(=O)NC[C@@H](OC(=O)[C@@H](CC=C)Cc1ccc(F)cc1)c1ccccc1 was read as V1R ag counter 1, TAAR1 antag 69*, TAAR1 agonist 13, OXTR potentiate -8 and OXTR ag 2.
CCOC(=O)c1oc2ccccc2c1NC(=O)c1cccc(OC)c1OC was read as V1R ag counter -1, TAAR1 antag 49*, TAAR1 agonist 4, OXTR potentiate -6 and OXTR ag -1.
CCC1=C(OC(=O)N(CC)CC)N2C(=O)OC(=NCC(=O)OC)[C@]2(Cc2ccccc2)[C@H]2C1=CC[C@H]1C(=O)N(CC(=O)OC)C(=O)[C@H]12 was read as V1R ag counter -1, TAAR1 antag -1, TAAR1 agonist 0, OXTR potentiate -10 and OXTR ag -1.
For Nc1cccc(N2C(=O)c3cccc4c(N)ccc(c34)C2=O)c1 the results were V1R ag counter 47*, TAAR1 antag 20, TAAR1 agonist 25, OXTR potentiate -12 and OXTR ag 28*.
COc1ccc(CCN2CC(C(=O)N3CCSCC3)CCC2=O)cc1 (stereo not drawn) was read as V1R ag counter 1, TAAR1 antag -10, TAAR1 agonist 1, OXTR potentiate -13 and OXTR ag -1.
Screening COCCN(CCOC)c1nc(-c2ccccc2)nc2ccccc12 returned TAAR1 antag 56* and TAAR1 agonist 9.
`COc1ccc(OCC(=O)NNc2c3ccccc3nc3ccccc23)cc1` gave V1R ag counter 5, TAAR1 antag 59*, TAAR1 agonist 16, OXTR potentiate -2 and OXTR ag 3.
For NC(N)=N/N=C/c1cccc(Cl)c1Cl the results were V1R ag counter 5, TAAR1 antag 17, TAAR1 agonist 42*, OXTR potentiate -10 and OXTR ag 6.
For CCC(C)NC(=O)CN(c1cc(C)cc(C)c1)S(=O)(=O)c1c(C)[nH]c(=O)[nH]c1=O (stereo not drawn) the results were V1R ag counter 0, TAAR1 antag -2, TAAR1 agonist 0, OXTR potentiate -1 and OXTR ag 1.
O=C(COC(=O)c1cccc(N2C(=O)c3ccccc3C2=O)c1)Nc1ccccc1 was read as V1R ag counter 2, TAAR1 antag 23, TAAR1 agonist 4, OXTR potentiate 0 and OXTR ag 1.
`CCN(CC)c1ccc2c(C)c(Cl)c(=O)oc2c1` gave V1R ag counter -2, TAAR1 antag 14, TAAR1 agonist 7, OXTR potentiate -7 and OXTR ag -3.
For Cn1c(CCN2CCCCC2)nc2cc(NS(=O)(=O)c3ccc(Cl)cc3)ccc21 the results were V1R ag counter 5, TAAR1 antag 0, TAAR1 agonist 7, OXTR potentiate -5 and OXTR ag 5.
For O=C(Cc1cn(Cc2ccccc2)c2ccccc12)Nc1ccc(Oc2cccnc2)cc1 the results were TAAR1 antag 3 and TAAR1 agonist 1.
For O=C(NCc1ccc(F)cc1)c1cc(-c2ccncc2)nc2ccccc12 the results were V1R ag counter 6, TAAR1 antag 48, TAAR1 agonist 11, OXTR potentiate -3 and OXTR ag 4.
`O=C1CC(O)(C(F)F)Oc2ccc3ccccc3c21` (stereo not drawn) gave V1R ag counter 2, TAAR1 antag 12, TAAR1 agonist 2, OXTR potentiate -12 and OXTR ag 1.
For O=C(Nc1ccc(S(=O)(=O)N2CCOCC2)cc1)c1cc(-c2ccccc2O)n[nH]1 the results were V1R ag counter 1, TAAR1 antag 54*, TAAR1 agonist 19, OXTR potentiate -6 and OXTR ag 1.
Screening COc1ccccc1C1C2C(=O)N(c3ccccc3)C(=O)C2ON1c1ccccc1 (stereo not drawn) returned V1R ag counter 1, TAAR1 antag 50*, TAAR1 agonist 16, OXTR potentiate -7 and OXTR ag -1.
O=C(N/N=C/c1ccc(F)cc1)c1ccc(OCc2ccccc2)cc1 was read as V1R ag counter 0, TAAR1 antag -2, TAAR1 agonist 0, OXTR potentiate -4 and OXTR ag 0.
For CCCCOC(=O)CCc1c(C)n[nH]c1C the results were V1R ag counter 5, TAAR1 antag -16, TAAR1 agonist -1, OXTR potentiate -6 and OXTR ag -2.

Bioassay records deposited in PubChem BioAssay by The Scripps Research Institute Molecular Screening Center.
